The subject of data set [1] is RAW264.7. Nature of the data set: Cytotoxicity against mouse RAW264.7 cells assessed as reduction in cell viability after 24 hrs by MTT assay. In kind it is functional, cell-based. Particulars: RAW264.7, 24 h. An outline of the steps: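 RAW 264.7 mouse macrophage line kept in RPMI 1640 with 10% FBS, L-glutamine and antibiotics. Treated with 1–100 μM for 24 h, then MTT at 37 °C for 4 h. Formazan taken up in DMSO and read at 540 nm. Triplicate, at least three independent experiments. IC50 is the concentration giving 50% loss of viability relative to untreated cells.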
Background: Tetrazolium assays rely on reduction of a dye to a coloured formazan, in cell work by metabolically active cells.

For the next data set, the system named is HeLa. Nature of the data set: Cytotoxicity against human HeLa cells assessed as reduction in cell viability after 24 hrs by MTT assay. Type of data set: functional, cell-based. An outline of the steps:
(§1)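 Cancer cells kept in DMEM with 10% FBS, L-glutamine and antibiotics. Exposed to 1–100 μM for 24 h, then MTT at 37 °C for 4 h. Formazan dissolved in DMSO and read at 540 nm. Triplicate wells, at least three independent experiments. Viability reduction expressed against untreated cultures. IC50 is the concentration giving 50% loss of viability.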

For another data set, the system named is HepG2. Nature of the data set: Cytotoxicity against human HepG2 cells assessed as reduction in cell viability after 24 hrs by MTT assay. Type of data set: functional, cell-based. Particulars: HepG2, 24 h. In short, it runs like this: as §1
A further data set concerns HT-29. Nature of the data set: Cytotoxicity against human HT-29 cells assessed as reduction in cell viability after 24 hrs by MTT assay. Particulars: HT-29, 24 h. Type of data set: functional, cell-based. An outline of the steps: as §1
A short description of data set [2]: Toxicity in thioglycolate-induced mouse peritoneal macrophages assessed as reduction in cell viability after 24 hrs by MTT assay. The note with it: peritoneal macrophage cell. In kind it is cell-based. In short, it runs like this: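 Primary peritoneal macrophages from thioglycolate-injected mice exposed to a range of concentrations for 24 h. Viability read by MTT at 37 °C for 4 h, formazan dissolved in DMSO, absorbance at 540 nm. Three independent experiments in duplicate, means ± SD.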

The nature of data set [3]: Toxicity in thioglycolate-induced mouse peritoneal macrophages assessed as induction of apoptosis after 24 hrs by flow cytometry. Type of data set: cell-based. Particulars: peritoneal macrophage cell. An outline of the steps:
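Peritoneal macrophages collected from thioglycolate-injected mice and treated across a concentration range for 24 h. Stained with PI and analysed by flow cytometry for apoptotic percentage. Means ± SD of three independent experiments done in duplicate.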
(A flow cytometer gives signals particle by particle.)

Data set [4] deals with RAW264.7. Nature of the data set: Induction of apoptosis in mouse RAW264.7 cells at 1 to 25 uM after 24 hrs by flow cytometry. Type of data set: functional, cell-based. In short, it runs like this:
(§2)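 RAW 264.7 cells exposed to 1–25 μM for 24 h. Stained with 0.005% (w/v) propidium iodide and analysed at once by flow cytometry. Apoptotic and necrotic fractions taken from a forward scatter versus PI fluorescence dot plot. Means ± SD of three independent experiments in triplicate.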

Data set [5] concerns RAW264.7. Nature of the data set: Induction of apoptosis in mouse RAW264.7 cells at 1 uM after 24 hrs by flow cytometry. Type of data set: functional. In short, it runs like this:
as §2

The subject of data set [6] is RAW264.7. Nature of the data set: Induction of apoptosis in mouse RAW264.7 cells assessed as caspase 8 activation at 5 uM after 24 hrs by fluorimetry. Type of data set: functional, cell-based. In short, it runs like this:
(§3)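 RAW cells treated with 5 μM for 24 h, with or without 40 μM z-VAD. Caspase activity read fluorimetrically in cytosolic extracts. Substrates: Ac-DEVD-AMC for caspase-3, Ac-IETD-AFC for caspase-8, Ac-LEHD-AFC for caspase-9. Means ± SD of three independent experiments run in triplicate.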

In data set [7] the test system is RAW264.7. Nature of the data set: Induction of apoptosis in mouse RAW264.7 cells assessed as caspase 9 activation at 5 uM after 24 hrs by fluorimetry. Type of data set: functional, cell-based. In short, it runs like this: as §3
In data set [8] the test system is RAW264.7. Nature of the data set: Induction of apoptosis in mouse RAW264.7 cells assessed as caspase 3 activation at 5 uM after 24 hrs by fluorimetry. Type of data set: functional, cell-based. An outline of the steps: as §3
For data set [9], the system named is RAW264.7. Nature of the data set: Induction of apoptosis in mouse RAW264.7 cells assessed as caspase 8 activation at 5 uM in presence of 40 uM caspase inhibitor z-VAD after 24 hrs by fluorimetric assay. In kind it is functional, cell-based. In short, it runs like this:
as §3

Data set [10] relates to RAW264.7. Nature of the data set: Induction of apoptosis in mouse RAW264.7 cells assessed as caspase 9 activation at 5 uM in presence of 40 uM caspase inhibitor z-VAD after 24 hrs by fluorimetric assay. In kind it is functional, cell-based. An outline of the steps:
as §3

In data set [11] the test system is RAW264.7. Nature of the data set: Induction of apoptosis in mouse RAW264.7 cells assessed as caspase 3 activation at 5 uM in presence of 40 uM caspase inhibitor z-VAD after 24 hrs by fluorimetric assay. In kind it is functional, cell-based. In short, it runs like this:
as §3

Data set [12] relates to RAW264.7. Nature of the data set: Induction of apoptosis in mouse RAW264.7 cells at 5 uM in presence of 40 uM caspase inhibitor z-VAD after 24 hrs by flow cytometry. In kind it is functional, cell-based. In short, it runs like this: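 RAW 264.7 cells given 5 μM for 24 h, with or without 40 μM z-VAD. Stained with 0.005% (w/v) PI and analysed by flow cytometry. Apoptotic percentage taken from a forward scatter versus PI fluorescence dot plot. Three independent experiments in triplicate, means ± SD.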

For data set [13], the system named is RAW264.7. Nature of the data set: Increase in p53 protein expression in mouse RAW264.7 cells at 5 uM by Western blot. Type of data set: functional, cell-based. In short, it runs like this: (§4)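 RAW 264.7 cells incubated with 5 μM and sampled at several time points. Cytosolic extracts run on SDS–PAGE (10–15% gels) and blotted to PVDF. Probed for p53, Bax, Bcl-2, Bcl-xl, XIAP, IAP-1 and IAP-2, then HRP secondary and chemiluminescence. β-actin served as loading control. Protein measured by Bio-Rad assay.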
Background: Immunoblotting shows a protein as a band on a membrane.

In data set [14] the test system is RAW264.7. Nature of the data set: Increase in Bax protein expression in mouse RAW264.7 cells at 5 uM by Western blot. In kind it is functional, cell-based. An outline of the steps: as §4
The subject of data set [15] is RAW264.7. Nature of the data set: Decrease in Bcl-2 protein expression in mouse RAW264.7 cells at 5 uM by Western blot. In kind it is functional, cell-based. In short, it runs like this: as §4
For data set [16], the system named is RAW264.7. Nature of the data set: Decrease in Bcl-xl protein expression in mouse RAW264.7 cells at 5 uM by Western blot. Type of data set: functional, cell-based. An outline of the steps:
as §4

Data set [17] has as its system RAW264.7. Nature of the data set: Decrease in IAP protein expression in mouse RAW264.7 cells at 5 uM by Western blot. Type of data set: functional, cell-based. In short, it runs like this:
as §4

Each structure is given as a SMILES string. Activity calls are given as the source filed them. The rule behind the calls is not given here. Bounds are passed on as bounds.

For the compound `C=C1C(=O)[C@@]23CC[C@H]4[C@@](C)(CCC[C@@]4(C)C(=O)OC)[C@@H]2CC[C@@H]1C3`, the IC50 turned out to be 1 µM in the data set with RAW264.7 [1], 50 µM with HeLa, 75 µM in the data set on HepG2 and 30 µM in the data set on HT-29. For the same compound, the results for the Activity entry (in data set [2]; in data set [3]; with RAW264.7 [5]) were “Non-toxic”, “Non-toxic” and 50%, respectively. The result in the data set with RAW264.7 [4], in the data set on RAW264.7 [6], in the data set with RAW264.7 [7], in the data set on RAW264.7 [8], with RAW264.7 [13] and in the data set with RAW264.7 [14] was Active. Besides, the result with RAW264.7 [15], in the data set with RAW264.7 [16] and with RAW264.7 [17] was Active. The outcome with RAW264.7 [9], in the data set with RAW264.7 [10], in the data set on RAW264.7 [11] and in the data set with RAW264.7 [12] was inactive.

For `C=C1[C@H]2CC3=C([C@H](C2)[C@@H]1O)[C@]1(C)CCC[C@@](C)(C(=O)OC)[C@H]1CC3`, the IC50 in the data set on RAW264.7 [1] is 5 µM; in the data set on HeLa it was greater than 100 µM; with HepG2 it was greater than 100 µM; in the data set on HT-29 it was greater than 100 µM. The Activity result in data set [2] and in data set [3] was “Non-toxic” in each case. Moreover, the outcome with RAW264.7 [4], in the data set with RAW264.7 [6], in the data set with RAW264.7 [7], with RAW264.7 [8], in the data set on RAW264.7 [13] and with RAW264.7 [14] was Active. Further, the result in the data set on RAW264.7 [15], in the data set on RAW264.7 [16] and in the data set with RAW264.7 [17] was Active. For the same compound, the outcome with RAW264.7 [9], in the data set on RAW264.7 [10], in the data set with RAW264.7 [11] and with RAW264.7 [12] was inactive.

A word on the IC50: it is the point on the concentration scale where inhibition reaches its midpoint.

For the origin of these results see ChEMBL document CHEMBL1156919, “Synthesis and induction of apoptosis signaling pathway of ent-kaurane derivatives” (Bioorg Med Chem, 2010).
